Data as given in publication PMC3163381 (Biochemistry, 2011).

Experiments:
MscS = test: Patch-clamp of MscS in giant spheroplast patches, activation midpoint; assay type: biochemical, E. coli
Procedure, shortened: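 Giant spheroplasts from cephalexin-treated E. coli MJF 465 (mscS/mscK/mscL) expressing WT MscS. Excised inside-out patches in symmetrical 200mM KCl, 45mM MgCl2, 5mM CaCl2, 5mM HEPES (pH 7.4, KOH); bath had 400mM sucrose added. Test compound was perfused into the bath (cytoplasmic side). p0.5 was taken from 1 s pressure ramps, first within 1 min, then tracked over time, and normalized to pre-addition control.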

[1] = Pressure-area isotherms of lipid monolayers with the substance in the subphase; assay type: physicochemical, Escherichia coli; conditions: for increase in the lipid molecular area: 1 mM in subphase, at 35 mN/m (monolayer-bilayer equivalence pressure)
[2] = Surface tension measurements at the air-water interface; assay type: physicochemical; conditions: for surface activity at the air-water interface: result in words
[3] = Stability of AI-1 in water and phosphate buffer; assay type: physicochemical
Procedure, shortened: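 Test compound was held in deionized water and in phosphate buffer at pH 7.4, and followed over several days. Half-life was determined in the buffer.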

[4] = Solubility and stock solution observations in aqueous solution; conditions: result in words

Row | SMILES | shift of MscS p0.5 toward higher tension (MscS; 1 mM AI-1 from cytoplasmic side, relative to untreated control) [%] | lateral pressure increase in monolayers ([1]; at lipid area of 68–70 Å^2, Fig. 4A) | Γ, surface excess ([2]; Gibbs isotherm fit, 100 mM KCl, 5 mM HEPES pH 7.4) | AS, molecular area at the surface ([2]; air-water interface, from Gibbs isotherm fit) [Å^2] | decrease of surface tension of the solution ([2]; at 1–5 mM, aqueous buffer pH 7.4) | log Kmemb, membrane partitioning coefficient ([2]; calculated from AS and KAW according to Suomalainen) | KAW, propensity toward air-water interface ([2]; extrapolated Gibbs isotherm fit, pH 7.4) [M⁻¹] | stability in pure water ([3]; deionized water, result in words) | half-life ([3]; phosphate buffer at pH 7.4) [h] | effect on the activation midpoint of MscS (MscS; up to 1 mM in the bath, result in words, listed as AI-2) | increase in the lipid molecular area [1] [%] | surface activity at the air-water interface [2] | level at which p0.5 stabilizes above the control (MscS; 2.5 mM indole, after return) | transient shift of MscS activation curve towards higher tension (MscS; 2.5 mM indole, cytoplasmic side, naive patch) | solubility in aqueous solution [4]
1 | CCCCCCCC(=O)CC(=O)N[C@H]1CCOC1=O [AI-1, N-(3-Oxodecanoyl)-L-homoserine lactone] | ≤ 23 | ~ 5 mN/m | 3.4*10^−6 mol/m^2 | 49 | ~ 17 mN/m | 1.94 | 5600 | stable in pure water in the course of several days | 130 |  |  |  |  |  | 
2 | CC(=O)C(=O)C(O)CO (centres unmarked) [AI-2 (Methyl), 4,5-dihydroxy-2,3-pentanedione] |  |  |  |  |  |  |  |  |  | no detectable shifts | 2 | did not show any appreciable surface activity |  |  | 
3 | c1ccc2[nH]ccc2c1 [Indole] |  |  |  |  |  |  |  |  |  |  | 5 | did not show any appreciable surface activity | ~ 4% | ~ 20% | limited solubility
